High-throughput results (PubChem BioAssay)
L major viab: Leishmania major promastigote growth inhibition, primary screen; inhibition, % at 10 µM; AID 1063, 2008; Leishmania major promastigotes, resazurin fluorescence viability; actives 9% (n = 200,000); in the data active = inhibition above about 50%;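 also: promastigotes grown with compound for 44 hours at 28 °C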
NALP1 inh: NALP1 inflammasome inhibitors in reconstituted yeast, colorimetric, S. cerevisiae, triplicate retest | S. cerevisiae NALP1/ASC/caspase-1 growth, X-gal OD620, 72 h | inhibition, % at 10 µM | actives 0.61% (n = 280,000) | AID 2071, 2009; in the data active = inhibition mostly above about 24%, no sharp cut-off; inactive = mostly below about 32%
PolyA inhibitor: polyadenylation inhibitors in yeast reporter cells, primary screen, luminescence, S. cerevisiae; S. cerevisiae SKY197-pL101 polyadenylation reporter, beta-gal luminescence; efflux-impaired pdr1/pdr3 knockout yeast; score 100 = 6 SD above DMSO; activity score, % at 12 µM; actives 0.02% (n = 300,000);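 active = lowest replicate activity score at least 50, where 100 means six control SD above control mean; inconclusive = lowest score under 50 but half or more replicates reach 50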;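 also: yeast exposed to compound for 9 h at 30 °C; higher score means more reporter readthrough which indicates perturbed polyadenylation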
T cruzi repl: inhibitors of intracellular T. cruzi growth, primary screen, luminescence, NIH3T3 host cells | T. cruzi beta-gal in NIH3T3, 90 h | inhibition, % (no concentration beside the values) | actives 1.4% (n = 300,000);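 active = mean inhibition across valid replicates above about 55%, limit read from the data; inconclusive = mean below that limit but half or more replicates reach it; inactive = mean below it, under half of replicates reach it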;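 also: signal also drops with host cell toxicity which is not excluded here; 0% = plate median of DMSO wells and 100% = zero luminescence signal; higher percent means less beta-gal luminescence so fewer parasites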
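compound dosing = single 50 nL compound addition per well in DMSO | material = NIH/3T3 host cells with β-galactosidase reporter T. cruzi | input = 5,000 host fibroblasts per well | timing = ≥90 h infection period, 3 h prior cell attachment | read-out basis = percent inhibition of parasite-derived β-gal signal | detection = GalScreen β-gal luminescence, detergent lysis, 60 min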
NALP3 yeast inh: NALP3 inflammasome inhibitors in reconstituted yeast, primary screen, luminescence, uHTS. Yeast reconstituted NLRP3/ASC/caspase-1, beta-gal luminescence, 24 h. inhibition, % at 10 µM. actives 0.39% (n = 330,000). AID 2825, 2010;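 active = inhibition of 50% or more; inactive = inhibition below 50%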;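 also: plate controls were induced DMSO wells for no effect and uninduced yeast grown without galactose for full effect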
Calb FLC: C. albicans growth inhibition with fluconazole, primary screen, CaCi-2 strain, Alamar Blue fluorescence; C. albicans CaCi-2 + fluconazole, 48 h; growth inhibition, % (concentration not given with the values); actives 0.57% (n = 300,000); AID 1979, 2009;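 active = growth inhibition above about 58% in most replicates, limit read from the data, passing the limit was not always enough; inconclusive = exactly half the replicates above a set limit; inactive = most replicates below a set limit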;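 also: all wells also contain fluconazole at 8 µg/ml as a sub-toxic cotreatment; 0% = median of DMSO wells and 100% = median of geldanamycin control wells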
Numbers without * were called inactive; ? = inconclusive; nt = no result shown. The full list was thinned out, with hits kept by preference.

SMILES	L major viab	NALP1 inh	PolyA inhibitor	T cruzi repl	NALP3 yeast inh	Calb FLC
CS(=O)(=O)N(CC(=O)Nc1ccccc1Sc1ccccc1)c1ccc(F)cc1	76*	-7	8	30	12	-1
O=C(CN1CCCCCC1)Nc1ccc(S(=O)(=O)N2CCOCC2)cc1	55*	3	2	-18	5	-9
CCOc1ccc(NC(=O)CC2C(=O)N(C)C(=S)N2CCCc2ccccc2)cc1 (configuration not stated)	78*	26	-5	55*	10	3
COc1ccc(SCC(=O)Nc2ccc(N3CCN(C)CC3)c(F)c2)cc1	94*	15	-5	33	9	0
Cc1ccc(C(=O)Oc2coc(CSc3nnc(NC(=O)c4cccs4)s3)cc2=O)cc1	36	3	6	4	14	2
O=C(NCc1cccc(Cl)c1)c1ccc(S(=O)(=O)Nc2cccc(C(F)(F)F)c2)cc1	64*	nt	5	-8	10	19
Clc1ccc(CN2CCC(c3nc4ccc(Cl)cc4[nH]3)CC2)cc1	99*	30	-3	51	26	2
CCCCC(=Nc1ccccc1OC)C1=C(O)CC(c2ccccc2)CC1=O (configuration not stated)	6	26	33	5	2	-1
CCCCNCCCOc1ccc(C)cc1Br	90*	5	-9	47	21	-4
NC(=O)c1c(NC(=O)CN2C(=O)NC(Cc3ccccc3)C2=O)sc2c1CCC2 (configuration not stated)	nt	42*	-11	-6	1	2
CC1=C(C(=O)Nc2ccccc2)C(c2ccc(C)cc2)N=C(Nc2nc3ccccc3o2)N1 (configuration not stated)	2	6	21	57*	0	-11
O=C(/C(=C/O)N=Nc1ccccc1)c1cccs1	83*	10	-20	17	-3	-4
Cc1nn(-c2ccccc2)c(C)c1C(=O)OCC(=O)Nc1ccccc1F	nt	nt	nt	nt	6	nt
O=C(CC1CCCC1)NNC(=O)c1ccc(Br)cc1	nt	nt	nt	nt	17	nt
COCCNC(=O)CCn1c(=O)oc2ccccc21	70*	-2	-3	-9	11	19
Cc1ccc(S(=O)(=O)N(C)c2ccc(OCC(=O)Nc3cccc(-n4cnnn4)c3C)cc2)cc1	nt	16	-1	4	11	0
CCCCn1c(NCc2ccccc2NS(=O)(=O)c2ccc(C)cc2)nc2ccccc21	42	16	3	57*	12	27
COc1ccc(C(=O)N/N=C(\C)c2ccc(NC(=O)Cc3ccccc3)cc2)c(OC)c1	nt	1	?	-16	1	0
C=C(C)COc1ccc2c(CC)cc(=O)oc2c1C	62*	47	-4	10	48	-17
O=C(NNC(=O)c1ccc(F)cc1)C(=O)N1CCCCC1	95*	11	3	-6	-8	3
CCOC(=O)C1=C(C)Nc2sc(C(=O)c3ccc(F)cc3)c(N)c2C1c1ccc(C(=O)OC)cc1 (configuration not stated)	91*	24	4	50	11	8
Oc1c(Br)cc(Br)cc1C=Nc1ccc2[nH]ncc2c1	nt	nt	10	3	30	12
CCN1CCN(C(=O)/C(=C/c2cccs2)NC(=O)c2ccc(C)c(C)c2)CC1	nt	18	9	-1	5	-1
COc1ccc(NC(=O)c2ccc(NC3=NC4CS(=O)(=O)CC4S3)cc2)cc1 (configuration not stated)	nt	-1	7	-1	-2	-9
Cc1cc(O)c(/C=N/Nc2cccc(Cl)c2)c(=O)o1	94*	6	-29	20	9	-3
SMILES	L major viab	NALP1 inh	PolyA inhibitor	T cruzi repl	NALP3 yeast inh	Calb FLC
Cc1cc(CNC(=O)C2CCC(=O)N(Cc3ccccc3F)C2)nn1C (configuration not stated)	nt	5	16	-4	22	7
O=C(NCCO)C(O)C(O)C(=O)NCCO (configuration not stated)	0	2	7	1	20	-1
Cc1ccc(NC(=O)CN(C)C(=O)COc2ncnc3ccc(Br)cc23)cc1	nt	nt	nt	nt	29	nt
COc1ccccc1C(=O)NCC(c1ccco1)N1CCc2ccccc21 (configuration not stated)	nt	nt	-16	6	16	32
Cc1nc2ccc(NC(=O)c3ccc([N+](=O)[O-])cc3[N+](=O)[O-])cc2s1	100*	28	1	79*	5	-1
CC(C)(C)c1cc(CCC(=O)NNC(=S)NC(=O)c2ccccc2)cc(C(C)(C)C)c1O	97*	13	2	59*	18	71
CCOc1ccc(N2C(=O)CC(Sc3nc(-c4cccs4)cc(C(F)(F)F)c3C#N)C2=O)cc1 (configuration not stated)	55*	5	7	8	18	6
CCCSc1cc(N)cc([N+](=O)[O-])c1	-3	18	-8	-4	5	97*
COc1ccc(-n2nc([N+](=O)[O-])c(=NCc3ccco3)n2O)cc1	15	8	-4	40	14	?
O=C(c1ccc(F)cc1F)N1CCCC(c2nc(-c3cccs3)no2)C1 (configuration not stated)	nt	15	-7	0	8	6
O=C(OCn1ncc(Br)c(Br)c1=O)c1ccccc1Cl	101*	7	-45	59*	-27	5
CC(CCCCC(=O)Nc1ccc(C(F)(F)F)cc1)NCCc1cnc[nH]1 (configuration not stated)	nt	9	15	-13	-8	nt
COc1ccccc1NS(=O)(=O)c1cccc(C(=O)N/N=C/c2cn(-c3ccccc3)nc2-c2ccccc2)c1	53*	29	26	13	21	56
O=C(N/N=C/c1ccco1)c1ccc(Br)o1	-1	-4	13	-11	5	3
COc1ccc(C(C(=O)NC2CCCC2)N(Cc2cccnc2)C(=O)Cc2cccs2)cc1OC (configuration not stated)	nt	34	0	-3	10	-1
CC(C)CN(C(=O)c1cc2ccccc2o1)c1c(N)n(CC(C)C)c(=O)[nH]c1=O	-7	17	-14	-13	5	-4
O=C(CNC(=S)N(Cc1ccccc1)Cc1cccnc1)N1CCOCC1	-5	-5	23	19	6	6
O=C(C[n+]1cccc(NC(=O)c2ccccc2)c1)c1ccc(NC(=O)c2ccccc2)cc1	71*	-6	-1	-15	7	4
Fc1ccc(C2CC(c3ccccc3)Nc3ncnn32)cc1 (configuration not stated)	1	35*	-11	1	-1	4
O=C1CCc2cc(NS(=O)(=O)c3ccc(Cl)cc3)cc3c2N1CC3	nt	nt	9	-5	3	14
O=C(CN1C(=O)c2ccccc2C1=O)Nc1ccccc1C(=O)NC1CCCCC1	-5	15	-17	1	12	13
COC(=O)c1nn(-c2nc(-c3ccc(OC)c(OC)c3)cc(C(F)(F)F)n2)cc1[N+](=O)[O-]	8	-1	8	25	-8	6
